{"source": "ChEMBL document CHEMBL4334452", "about": "“Monosaccharide Analogues of Anticancer Peptide R-Lycosin-I: Role of Monosaccharide Conjugation in Complexation and the Potential of Lung Cancer Targeting and Therapy” (J Med Chem, 2019)", "key": {"[1]": {"biological_target": "T1, Solute carrier family 2, facilitated glucose transporter member 1 (Homo sapiens) (UniProt P11166)", "T1 sequence (whole entry)": "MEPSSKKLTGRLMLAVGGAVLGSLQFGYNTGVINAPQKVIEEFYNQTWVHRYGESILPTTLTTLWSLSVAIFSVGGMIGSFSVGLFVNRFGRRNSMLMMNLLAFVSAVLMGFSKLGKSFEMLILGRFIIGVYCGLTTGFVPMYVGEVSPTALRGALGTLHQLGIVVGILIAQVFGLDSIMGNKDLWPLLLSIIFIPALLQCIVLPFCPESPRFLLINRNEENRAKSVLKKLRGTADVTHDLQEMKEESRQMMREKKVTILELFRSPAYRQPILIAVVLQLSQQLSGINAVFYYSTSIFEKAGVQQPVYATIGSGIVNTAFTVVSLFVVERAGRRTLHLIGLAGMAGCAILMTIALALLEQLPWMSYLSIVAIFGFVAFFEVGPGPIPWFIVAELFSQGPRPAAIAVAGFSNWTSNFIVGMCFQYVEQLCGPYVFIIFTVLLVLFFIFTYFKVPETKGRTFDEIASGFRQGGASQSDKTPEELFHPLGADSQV", "test": "Binding affinity to GLUT1 in human A549 cells assessed as cytotoxicity by measuring reduction in cell viability measured after 24 hrs by CCK8 assay", "type": "cell-based", "how_it_was_run": "(§1)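 Cells (A549, H460, H1437, PC-3, HGC-27, MDA-MB-231, HEK-293T, L-02) seeded at about 2×10^3/well and grown overnight. Treated 24 h with a peptide concentration series in serum-free medium. Viability by CCK-8; IC50 taken as 50% inhibition versus untreated cells. Average of three experiments, each in triplicate.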"}, "HEK-293T [2]": {"system": "HEK-293T", "test": "Cytotoxicity against HEK293T cells assessed as reduction in cell viability measured after 24 hrs by CCK8 assay", "type": "cell-based, Homo sapiens", "conditions": "for Activity: human, hek-293t", "how_it_was_run": "as §1"}, "[3]": {"biological_target": "T1, Solute carrier family 2, facilitated glucose transporter member 1 (Homo sapiens)", "test": "Binding affinity to GLUT1 in human A549 cells assessed as cytotoxicity by measuring reduction in cell viability at 15 uM by trypan blue staining-based assay", "how_it_was_run": "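A549 cells stained with trypan blue after peptide treatment at 15 µM. Dead cells appear blue and live cells unstained; live cells were counted.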"}, "[4]": {"biological_target": "T1, Solute carrier family 2, facilitated glucose transporter member 1 (Homo sapiens)", "test": "Binding affinity to GLUT1 in human A549 cells assessed as cytotoxicity at 12.5 uM measured after 2 hrs by LDH release assay", "type": "cell-based", "how_it_was_run": "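A549 cells at 2×10^3/well, allowed to adhere overnight, then exposed to peptide over a concentration series for 2 h. LDH release measured with a kit, absorbance at 490 nm. 1% Triton X-100 taken as 100% release; n=3.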"}, "[5]": {"biological_target": "T1, Solute carrier family 2, facilitated glucose transporter member 1 (Homo sapiens)", "test": "Binding affinity to GLUT1 in human A549 cells assessed as cytotoxicity by measuring reduction in cell viability at 12.5 uM measured after 2 hrs in presence of GLUT1 inhibitor STF-31 by CCK8 assay", "type": "cell-based", "how_it_was_run": "(§2)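 A549 cells at 2×10^3/well, grown overnight, then preincubated 4 h in F12K/10% FBS with or without STF-31 (1 µM final). […] Incubated a further 2 h at 37 °C; viability by CCK-8.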"}, "HEK-293T [6]": {"system": "HEK-293T", "test": "Cytotoxicity against HEK293T cells at 12.5 uM measured after 2 hrs by LDH release assay", "type": "cell-based", "conditions": "human"}, "[7]": {"biological_target": "T1, Solute carrier family 2, facilitated glucose transporter member 1 (Homo sapiens)", "test": "Binding affinity to GLUT1 in human A549 cells assessed as cytotoxicity by measuring reduction in cell viability at 12.5 uM measured after 2 hrs in absence of GLUT1 inhibitor STF-31 by CCK8 assay", "type": "cell-based", "how_it_was_run": "as §2"}}, "note": "Activity calls are given as the source filed them. The calls are words filed in the database; no cut-off is given here. *1 amine or outer side, *2 acyl side, *3 side chain or, on linkers, in order; H or OH if unused. Where a SMILES comes first, the peptide text is derived from it. The star is where a group is joined. X4 = CC(=O)N[C@H]1[C@H](OCCCN*)O[C@H](CO)[C@@H](O)[C@@H]1O; X3 = OC[C@H]1O[C@H](OCCCN*)[C@@H](O)[C@@H](O)[C@@H]1O; X1 = OC[C@H]1O[C@@H](OCCCN*)[C@H](O)[C@@H](O)[C@H]1O; X2 = O[C@@H]1[C@@H](O)[C@H](OCCCN*)OC[C@@H]1O; Glutaryl = O=C(CCCC(=O)[*:2])[*:1]"}
{"smiles": "CC[C@H](C)[C@H](NC(=O)[C@H](Cc1ccccc1)NC(=O)[C@H](CCCNC(=N)N)NC(=O)[C@H](C)NC(=O)[C@@H](NC(=O)[C@H](CO)NC(=O)[C@H](CCCNC(=N)N)NC(=O)[C@H](CCSC)NC(=O)[C@H](C)NC(=O)[C@H](CCCNC(=N)N)NC(=O)[C@H](Cc1ccccc1)NC(=O)[C@H](Cc1c[nH]c2ccccc12)NC(=O)CNC(=O)[C@H](CCCNC(=N)N)NC(=O)CCCC(=O)NCCCO[C@@H]1O[C@H](CO)[C@@H](O)[C@H](O)[C@H]1NC(C)=O)[C@@H](C)CC)C(=O)N[C@@H](C)C(=O)N[C@@H](CCCNC(=N)N)C(=O)N[C@@H](CCC(=O)O)C(=O)N[C@@H](CCCNC(=N)N)C(=O)N[C@@H](CC(C)C)C(=O)N[C@@H](CCCNC(=N)N)C(=O)N[C@@H](CCC(=O)O)C(=O)N[C@@H](Cc1cnc[nH]1)C(=O)N[C@@H](CC(C)C)C(=O)O", "note": "({X4-Glutaryl}-RGWFRAMRSIARFIARERLREHL-OH)", "values": [{"measurement": "Activity", "setting": "[1]", "value": "inactive"}, {"measurement": "Activity", "setting": "HEK-293T [2]", "value": "Non-Toxic"}, {"measurement": "Activity", "setting": "[3]", "value": "inactive"}]}
{"smiles": "CC[C@H](C)[C@H](NC(=O)[C@H](Cc1ccccc1)NC(=O)[C@H](CCCNC(=N)N)NC(=O)[C@H](C)NC(=O)[C@@H](NC(=O)[C@H](CO)NC(=O)[C@H](CCCNC(=N)N)NC(=O)[C@H](CCSC)NC(=O)[C@H](C)NC(=O)[C@H](CCCNC(=N)N)NC(=O)[C@H](Cc1ccccc1)NC(=O)[C@H](Cc1c[nH]c2ccccc12)NC(=O)CNC(=O)[C@H](CCCNC(=N)N)NC(=O)CCCC(=O)NCCCO[C@@H]1O[C@H](CO)[C@H](O)[C@H](O)[C@H]1O)[C@@H](C)CC)C(=O)N[C@@H](C)C(=O)N[C@@H](CCCNC(=N)N)C(=O)N[C@@H](CCC(=O)O)C(=O)N[C@@H](CCCNC(=N)N)C(=O)N[C@@H](CC(C)C)C(=O)N[C@@H](CCCNC(=N)N)C(=O)N[C@@H](CCC(=O)O)C(=O)N[C@@H](Cc1cnc[nH]1)C(=O)N[C@@H](CC(C)C)C(=O)O", "note": "({X1-Glutaryl}-RGWFRAMRSIARFIARERLREHL-OH)", "values": [{"measurement": "IC50", "setting": "HEK-293T [2]; Homo sapiens, HEK-293T", "value": 8.3, "unit": "µM"}, {"measurement": "Activity", "setting": "[4]", "value": "Active"}, {"measurement": "Activity", "setting": "[5]", "value": "Active"}, {"measurement": "Activity", "setting": "HEK-293T [6]", "value": "Toxic"}, {"measurement": "Activity", "setting": "[7]", "value": "Active"}, {"measurement": "Activity", "setting": "[3]", "value": "Active"}]}
{"smiles": "CC[C@H](C)[C@H](NC(=O)[C@H](Cc1ccccc1)NC(=O)[C@H](CCCNC(=N)N)NC(=O)[C@H](C)NC(=O)[C@@H](NC(=O)[C@H](CO)NC(=O)[C@H](CCCNC(=N)N)NC(=O)[C@H](CCSC)NC(=O)[C@H](C)NC(=O)[C@H](CCCNC(=N)N)NC(=O)[C@H](Cc1ccccc1)NC(=O)[C@H](Cc1c[nH]c2ccccc12)NC(=O)CNC(=O)[C@H](CCCNC(=N)N)NC(=O)CCCC(=O)NCCCO[C@@H]1OC[C@H](O)[C@H](O)[C@H]1O)[C@@H](C)CC)C(=O)N[C@@H](C)C(=O)N[C@@H](CCCNC(=N)N)C(=O)N[C@@H](CCC(=O)O)C(=O)N[C@@H](CCCNC(=N)N)C(=O)N[C@@H](CC(C)C)C(=O)N[C@@H](CCCNC(=N)N)C(=O)N[C@@H](CCC(=O)O)C(=O)N[C@@H](Cc1cnc[nH]1)C(=O)N[C@@H](CC(C)C)C(=O)O", "note": "({X2-Glutaryl}-RGWFRAMRSIARFIARERLREHL-OH)", "values": [{"measurement": "Activity", "setting": "[4]", "value": "Active"}, {"measurement": "Activity", "setting": "[5]", "value": "Active"}, {"measurement": "Activity", "setting": "HEK-293T [6]", "value": "Toxic"}, {"measurement": "Activity", "setting": "[7]", "value": "Active"}, {"measurement": "Activity", "setting": "[3]", "value": "Active"}]}
{"smiles": "CC[C@H](C)[C@H](NC(=O)[C@H](Cc1ccccc1)NC(=O)[C@H](CCCNC(=N)N)NC(=O)[C@H](C)NC(=O)[C@@H](NC(=O)[C@H](CO)NC(=O)[C@H](CCCNC(=N)N)NC(=O)[C@H](CCSC)NC(=O)[C@H](C)NC(=O)[C@H](CCCNC(=N)N)NC(=O)[C@H](Cc1ccccc1)NC(=O)[C@H](Cc1c[nH]c2ccccc12)NC(=O)CNC(=O)[C@H](CCCNC(=N)N)NC(=O)CCCC(=O)NCCCO[C@H]1O[C@H](CO)[C@@H](O)[C@H](O)[C@@H]1O)[C@@H](C)CC)C(=O)N[C@@H](C)C(=O)N[C@@H](CCCNC(=N)N)C(=O)N[C@@H](CCC(=O)O)C(=O)N[C@@H](CCCNC(=N)N)C(=O)N[C@@H](CC(C)C)C(=O)N[C@@H](CCCNC(=N)N)C(=O)N[C@@H](CCC(=O)O)C(=O)N[C@@H](Cc1cnc[nH]1)C(=O)N[C@@H](CC(C)C)C(=O)O", "note": "({X3-Glutaryl}-RGWFRAMRSIARFIARERLREHL-OH)", "values": [{"measurement": "Activity", "setting": "[1]", "value": "inactive"}, {"measurement": "Activity", "setting": "HEK-293T [2]", "value": "Non-Toxic"}, {"measurement": "Activity", "setting": "[3]", "value": "inactive"}]}
